According to ChEMBL document CHEMBL1806419, “18β-Glycyrrhetinic acid derivatives induced mitochondrial-mediated apoptosis through reactive oxygen species-mediated p53 activation in NTUB1 cells” (Bioorg Med Chem, 2011):
Calls of active or inactive are those of the source. The calls are words filed in the database; no cut-off is given here.

Tests used:
[1] = test system: PC-3; assay: Cytotoxicity against human PC3 cells after 72 hrs by MTT assay; assay type: functional, cell-based
Procedure, shortened: (§1)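 Cells seeded 1800/well in 96-well plates, preincubated overnight at 37 °C, then exposed to graded concentrations for 72 h at 37 °C (NTUB1, PC3 in RPMI 1640; SV-HUC1 in F12; 10% FBS, 5% CO2). MTT (2 mg/mL) added 3 h, formazan dissolved in DMSO, absorbance 540 nm; viability as percent of control; IC50 by median-effect analysis, mean ± SD.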

[2] = Cytotoxicity against immortalized human SV-HUC1 cells after 72 hrs by MTT assay; assay type: cell-based; conditions: sv-huc1, 72 h; procedure, shortened: as §1
[3] = Cytotoxicity against human NTUB1 cells after 72 hrs by MTT assay; assay type: functional, cell-based; conditions: NTUB1, 72 h; procedure, shortened: as §1
[4] = Decrease in ROS generation in human NTUB1 cells at 1 mM after 24 hrs by H2DCFDA staining based flow cytometeric analysis relative to control; assay type: functional; design: scale not given: the % may be the effect or the level left
Procedure, shortened: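 NTUB1 cells (3×10^5 per 6 cm dish) treated 24 h (20 µM cisplatin and 1 mM NAC controls; medium-only control); 10 µM H2DCFDA added 30 min before harvest; trypsinized, PBS-washed, DCF green fluorescence (525 nm band pass, region M1) measured immediately by flow cytometry; percent change vs control; mean ± SD, n = 3.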

[5] = Cell cycle arrest in human NTUB1 cells assessed as accumulation at S phase at 1 mM after 24 hrs by propidium iodide staining based flow cytometric analysis (reference value: 20.37%); assay type: functional
Procedure, shortened: (§2)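 8×10^5 NTUB1 cells plated, treated 24 h (alongside 10 µM cisplatin, 1 mM NAC, 50 µM H2O2 controls); harvested by trypsinization, fixed overnight in ice-cold MeOH at −20 °C, stained with 50 µg/mL propidium iodide plus 50 µg/mL RNase A in PBS 30 min at room temperature; cell-cycle phase fractions and sub-G1 (apoptotic) DNA content by FACScan flow cytometry; three independent experiments.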

[6] = Cell cycle arrest in human NTUB1 cells assessed as accumulation at G1 phase at 1 mM after 24 hrs by propidium iodide staining based flow cytometric analysis (reference value: 50.64%); assay type: functional; procedure, shortened: as §2
[7] = Cell cycle arrest in human NTUB1 cells assessed as accumulation at subG1 phase at 1mM after 24 hrs by propidium iodide staining based flow cytometric analysis (reference value: 6.68%); assay type: functional; procedure, shortened: as §2
[8] = Cell cycle arrest in human NTUB1 cells assessed as accumulation at G2/M phase at 1 mM after 24 hrs by propidium iodide staining based flow cytometric analysis (reference value: 20.37%); assay type: functional; procedure, shortened: as §2
[9] = Induction of apoptosis in human NTUB1 cells assessed as decrease in JC-1 aggregation at 10 uM after 24 hrs by flow cytometric analysis; assay type: functional; design: scale not given: the % may be the effect or the level left
Procedure, shortened: (§3)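 NTUB1 bladder carcinoma cells (3 × 10^5) in RPMI 1640 with 10% FBS at 37 °C, 5% CO2, exposed to test agent (10, 25 or 50 µM) with 10 µM CCCP as positive control. Stained 30 min with 1 µM JC-1 in medium, washed, trypsinised, resuspended in PBS/2% BSA. Flow cytometry read green monomer and red aggregate fluorescence; the aggregate/monomer ratio represents membrane potential.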

[10] = Induction of apoptosis in human NTUB1 cells assessed as increase in JC-1 probe monomers at 10 uM after 24 hrs by flow cytometric analysis; assay type: functional; procedure, shortened: as §3
[11] = Cytotoxicity against human NTUB1 cells assessed as cytotoxic inhibition at 1 uM after 72 hrs by MTT assay relative to control; conditions: NTUB1, 72 h
[12] = Cytotoxicity against human NTUB1 cells assessed as cell viability at 50 uM after 72 hrs by MTT assay relative to control; assay type: functional; conditions: NTUB1, 72 h, read-out: Activity; procedure, shortened: as §1
[13] = Cytotoxicity against human NTUB1 cells assessed as cell viability at 5 uM after 72 hrs by MTT assay relative to control; assay type: functional; conditions: NTUB1, 72 h, read-out: Activity; procedure, shortened: as §1
[14] = Cytotoxicity against human NTUB1 cells assessed as cell viability at 30 uM after 72 hrs by MTT assay relative to control; assay type: functional; conditions: NTUB1, 72 h, read-out: Activity; procedure, shortened: as §1
[15] = Cytotoxicity against human NTUB1 cells assessed as cell viability at 10 uM after 72 hrs by MTT assay relative to control; assay type: functional; conditions: NTUB1, 72 h, read-out: Activity; procedure, shortened: as §1
[16] = Cytotoxicity against human NTUB1 cells assessed as cell viability at 3 uM after 72 hrs by MTT assay relative to control; assay type: functional; conditions: NTUB1, 72 h, read-out: Activity; procedure, shortened: as §1

SMILES	IC50 [3] [µM]	also measured
C=C(C)[C@@H]1CC[C@]2(C)[C@H](C(=O)C=C3[C@@H]4C[C@@](C)(C(=O)NC(C)C)CC[C@]4(C)CC[C@]32C)[C@@]1(C)CCC(=O)OCC	19.4	Activity [1]: Active; Activity [2]: Non-toxic
CC1(C)C(=O)CC[C@]2(C)[C@H]3C(=O)C=C4[C@@H]5C[C@@](C)(C(=O)OCc6ccccc6)CC[C@]5(C)CC[C@@]4(C)[C@]3(C)CC[C@@H]12	20.2	–
CC1(C)C(=O)CC[C@]2(C)[C@H]3C(=O)C=C4[C@@H]5C[C@@](C)(C(=O)O)CC[C@]5(C)CC[C@@]4(C)[C@]3(C)CC[C@@H]12	18.6	–
CC(=O)N[C@@H](CS)C(=O)O [ACETYLCYSTEINE]	–	Activity [4]: 26.1%; Activity [5]: 29.2%; Activity [6]: 44.4%; Activity [7]: 2.66%; Activity [8]: 20.2%
C=C(C)[C@@H]1CC[C@]2(C)[C@H](C(=O)C=C3[C@@H]4C[C@@](C)(C(=O)NC(C)C)CC[C@]4(C)CC[C@]32C)[C@@]1(C)CCC(=O)O	17.5	–
CC(C)NC(=O)[C@@]1(C)CC[C@]2(C)CC[C@]3(C)C(=CC(=O)[C@@H]4[C@@]5(C)CCC(=O)OC(C)(C)[C@@H]5CC[C@]43C)[C@@H]2C1	25.7	–
C=C(C)[C@@H]1CC[C@]2(C)[C@H](C(=O)C=C3[C@@H]4C[C@@](C)(C(=O)OC)CC[C@]4(C)CC[C@]32C)[C@@]1(C)CCC(=O)NC(C)C	31.4	–
C=C(C)[C@@H]1CC[C@]2(C)[C@H](C(=O)C=C3[C@@H]4C[C@@](C)(C(=O)OCc5ccccc5)CC[C@]4(C)CC[C@]32C)[C@@]1(C)CCC(=O)OCC	27.8	–
CC1(C)OC(=O)CC[C@]2(C)[C@H]3C(=O)C=C4[C@@H]5C[C@@](C)(C(=O)Nc6ccccc6)CC[C@]5(C)CC[C@@]4(C)[C@]3(C)CC[C@@H]12	16	–
C=C(C)[C@@H]1CC[C@]2(C)[C@H](C(=O)C=C3[C@@H]4C[C@@](C)(C(=O)NC(C)C)CC[C@]4(C)CC[C@]32C)[C@@]1(C)CCC(=O)NCC	12.8	Activity [1]: Active; Activity [2]: Non-toxic
CC1(C)OC(=O)CC[C@]2(C)[C@H]3C(=O)C=C4[C@@H]5C[C@@](C)(C(=O)O)CC[C@]5(C)CC[C@@]4(C)[C@]3(C)CC[C@@H]12	73.5	–
N#CC(C#N)=NNc1cccc(Cl)c1 [CARBONYL CYANIDE M-CHLOROPHENYLHYDRAZONE]	–	Activity [9]: 48.42%; Activity [10]: 52.06%
C=C(C)[C@@H]1CC[C@]2(C)[C@H](C(=O)C=C3[C@@H]4C[C@@](C)(C(=O)OCc5ccccc5)CC[C@]4(C)CC[C@]32C)[C@@]1(C)CCC(=O)OC(C)C	18.2	–
CC1(C)[C@@H](O)CC[C@]2(C)[C@H]3C(=O)C=C4[C@@H]5C[C@@](C)(C(=O)O)CC[C@]5(C)CC[C@@]4(C)[C@]3(C)CC[C@@H]12 [ENOXOLONE]	27.3	–
C=C(C)[C@@H]1CC[C@]2(C)[C@H](C(=O)C=C3[C@@H]4C[C@@](C)(C(=O)OCc5ccccc5)CC[C@]4(C)CC[C@]32C)[C@@]1(C)CCC(=O)NC(C)C	30.1	–
C=C(C)[C@@H]1CC[C@]2(C)[C@H](C(=O)C=C3[C@@H]4C[C@@](C)(C(=O)OCc5ccccc5)CC[C@]4(C)CC[C@]32C)[C@@]1(C)CCC(=O)O	2.34	–
C=C(C)[C@@H]1CC[C@]2(C)[C@H](C(=O)C=C3[C@@H]4C[C@@](C)(C(=O)OCc5ccccc5)CC[C@]4(C)CC[C@]32C)[C@@]1(C)CCC(=O)NCC	42.7	–
C=C(C)[C@@H]1CC[C@]2(C)[C@H](C(=O)C=C3[C@@H]4C[C@@](C)(C(=O)OCc5ccccc5)CC[C@]4(C)CC[C@]32C)[C@@]1(C)CCC(=O)NCCC	49.4	–
COC(=O)[C@@]1(C)CC[C@]2(C)CC[C@]3(C)C(=CC(=O)[C@@H]4[C@@]5(C)CCC(=O)OC(C)(C)[C@@H]5CC[C@]43C)[C@@H]2C1	24.3	–
CC1(C)OC(=O)CC[C@]2(C)[C@H]3C(=O)C=C4[C@@H]5C[C@@](C)(C(=O)OCc6ccccc6)CC[C@]5(C)CC[C@@]4(C)[C@]3(C)CC[C@@H]12	57.6	–
C=C(C)[C@@H]1CC[C@]2(C)[C@H](C(=O)C=C3[C@@H]4C[C@@](C)(C(=O)NC(C)C)CC[C@]4(C)CC[C@]32C)[C@@]1(C)CCC(=O)NCCC	> 50	–
COC(=O)[C@@]1(C)CC[C@]2(C)CC[C@]3(C)C(=CC(=O)[C@@H]4[C@@]5(C)CCC(=O)C(C)(C)[C@@H]5CC[C@]43C)[C@@H]2C1	56.5	–
C=C(C)[C@@H]1CC[C@]2(C)[C@H](C(=O)C=C3[C@@H]4C[C@@](C)(C(=O)OCc5ccccc5)CC[C@]4(C)CC[C@]32C)[C@@]1(C)CCC(=O)OC	9.41	cytotoxic inhibition at 1 µM [11]: 32%; viability at 50 µM [12]: 68%; viability at 5 µM [13]: 20%; viability at 30 µM [14]: 66%; viability at 10 µM [15]: 50%; viability at 3 µM [16]: 22%
C=C(C)[C@@H]1CC[C@]2(C)[C@H](C(=O)C=C3[C@@H]4C[C@@](C)(C(=O)OC)CC[C@]4(C)CC[C@]32C)[C@@]1(C)CCC(=O)OC(C)C	25.3	–
C=C(C)[C@@H]1CC[C@]2(C)[C@H](C(=O)C=C3[C@@H]4C[C@@](C)(C(=O)NC(C)C)CC[C@]4(C)CC[C@]32C)[C@@]1(C)CCC(=O)OC	13.1	cytotoxic inhibition at 1 µM [11]: 40%; viability at 50 µM [12]: 71%; viability at 5 µM [13]: 24%; viability at 30 µM [14]: 67%; viability at 10 µM [15]: 27%; viability at 3 µM [16]: 25%
C=C(C)[C@@H]1CC[C@]2(C)[C@H](C(=O)C=C3[C@@H]4C[C@@](C)(C(=O)NC(C)C)CC[C@]4(C)CC[C@]32C)[C@@]1(C)CCC(=O)OC(C)C	29.2	–
C=C(C)[C@@H]1CC[C@]2(C)[C@H](C(=O)C=C3[C@@H]4C[C@@](C)(C(=O)Nc5ccccc5)CC[C@]4(C)CC[C@]32C)[C@@]1(C)CCC(=O)O	3.31	–
C=C(C)[C@@H]1CC[C@]2(C)[C@H](C(=O)C=C3[C@@H]4C[C@@](C)(C(=O)OC)CC[C@]4(C)CC[C@]32C)[C@@]1(C)CCC(=O)O	20.7	–
